The results in this text go back to ChEMBL document CHEMBL5576114, “Inhibition of DXR in the MEP pathway with lipophilic N-alkoxyaryl FR900098 analogs” (RSC Med Chem, 2024).

In general, IC50 refers to the concentration at which inhibition is half-maximal. The MIC is the least concentration at which growth counts as inhibited. For orientation: inhibition means the relative decrease from the control value, in per cent.

The target in data set [1] is T1, 1-deoxy-D-xylulose 5-phosphate reductoisomerase, apicoplastic (Plasmodium falciparum (isolate 3D7), UniProt Q8IKG4).
T1 sequence (Q8IKG4 whole entry): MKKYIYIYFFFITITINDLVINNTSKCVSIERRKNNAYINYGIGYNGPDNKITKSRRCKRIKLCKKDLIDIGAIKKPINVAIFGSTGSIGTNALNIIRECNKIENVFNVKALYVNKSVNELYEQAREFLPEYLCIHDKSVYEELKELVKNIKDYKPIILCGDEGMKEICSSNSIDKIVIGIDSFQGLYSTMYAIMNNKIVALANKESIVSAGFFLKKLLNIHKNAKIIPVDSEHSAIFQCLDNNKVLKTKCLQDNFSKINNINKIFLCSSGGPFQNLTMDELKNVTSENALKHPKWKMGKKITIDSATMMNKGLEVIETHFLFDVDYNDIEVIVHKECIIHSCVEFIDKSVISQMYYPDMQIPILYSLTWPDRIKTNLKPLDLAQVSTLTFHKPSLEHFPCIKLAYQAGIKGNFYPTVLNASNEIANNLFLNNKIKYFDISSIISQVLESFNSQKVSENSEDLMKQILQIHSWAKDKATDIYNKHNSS
Kind of data set: Inhibition of Plasmodium falciparum DXR expressed in Escherichia coli BL21 CodonPlus (DE3)-RIL cells using DOXP as substrate in presence of NADPH by UV-visible spectrophotometry.

Data set [2] concerns Plasmodium falciparum. Kind of data set: Antiplasmodial activity against Plasmodium falciparum 3D7 assessed as reduction in parasite growth by measuring DNA content after 3 days by PicoGreen staining based FLUOstar omega microplate reader analysis. The format is functional, organism-based. The conditions noted are these: 3D7, 72 h. An outline of the steps: (§1)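 Asynchronous cultures in 2% hematocrit, RPMI-1640 complete medium with 0.5% Albumax, under 5% O2/5% CO2/90% N2 at 37 °C. Diluted to 0.5% parasitemia, inhibitors 1.2 nM to 492.4 µM added at start. Growth read after 3 days as DNA content by PicoGreen fluorescence (485/528 nm). IC50 from 4-parameter nonlinear regression; technical duplicate, biological triplicate.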

Data set [3] deals with T2, 1-deoxy-D-xylulose 5-phosphate reductoisomerase (Mycobacterium tuberculosis) (UniProt P9WNS1).
T2 sequence (whole entry): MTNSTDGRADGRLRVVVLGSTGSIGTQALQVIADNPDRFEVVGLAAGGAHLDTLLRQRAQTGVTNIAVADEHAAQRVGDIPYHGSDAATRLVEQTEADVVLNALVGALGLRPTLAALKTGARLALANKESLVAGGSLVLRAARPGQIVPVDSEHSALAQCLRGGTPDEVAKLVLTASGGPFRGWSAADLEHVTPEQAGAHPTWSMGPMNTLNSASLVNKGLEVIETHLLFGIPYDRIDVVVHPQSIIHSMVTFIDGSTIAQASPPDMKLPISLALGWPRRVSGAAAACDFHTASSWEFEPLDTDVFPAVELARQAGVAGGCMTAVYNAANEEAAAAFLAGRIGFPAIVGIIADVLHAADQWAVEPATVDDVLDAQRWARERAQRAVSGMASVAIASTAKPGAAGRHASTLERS
The data set can be described thus: Inhibition of Mycobacterium tuberculosis DXR expressed in Escherichia coli BL21 CodonPlus (DE3)-RIL cells assessed as remaining activity using DOXP as substrate at 100 uM in presence of NADPH by UV-visible spectrophotometry relative to control. In a few lines: (§2)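 Recombinant MtbDXR (pET101/D-TOPO in E. coli BL21 CodonPlus (DE3)-RIL, IMAC-purified) at 0.89 µM in 100 mM MES pH 6.5, 25 mM MgCl2, 150 µM NADPH, 47 µM DOXP, 37 °C. Inhibitor was tested at a single 100 µM. NADPH oxidation was followed at 340 nm, and percent remaining activity was reported. Technical duplicates.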

The subject of data set [4] is Mycobacterium tuberculosis. The data set can be described thus: Antibacterial activity against Mycobacterium tuberculosis H37Rv assessed as reduction in bacterial growth incubated for 2 weeks by macroscopic plate reader analysis. In kind it is functional. The conditions noted are these: 336 h. An outline of the steps: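 H37Rv grown in 7H9 broth with 0.08% NaCl, 0.4% glucose, 0.05% casitone and 0.05% tyloxapol, then diluted 1:500. Compounds were made as 20 mg/mL DMSO stocks and run as eleven 2-fold serial dilutions. Plates were held 2 weeks at 37 °C and MIC99 was read macroscopically. Three independent measurements.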

Data set [5] concerns Plasmodium falciparum. The data set can be described thus: Antiplasmodial activity against Plasmodium falciparum E1-C12 harboring with had1 mutation assessed as reduction in parasite growth by measuring DNA content after 3 days by PicoGreen staining based FLUOstar omega microplate reader analysis. The format is functional, organism-based. The conditions noted are these: time 3.0 day. In a few lines: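 E1-C12 (had1) parasites, asynchronous, at 2% hematocrit in RPMI-1640/0.5% Albumax with hypoxanthine, under 5% O2/5% CO2/90% N2 at 37 °C. Started at 0.5% parasitemia and dosed at 1.2 nM–492.4 µM. After 3 days, DNA was stained with PicoGreen (ex 485/em 528). IC50 came from a 4-parameter fit; technical duplicates, biological triplicates.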

In data set [6] the test system is Plasmodium falciparum. The data set can be described thus: Antiplasmodial activity against Plasmodium falciparum E1-C12 harboring with had1 mutation assessed as reduction in parasite growth by measuring DNA content after 3 days in presence of IPP by PicoGreen staining based FLUOstar omega microplate reader analysis. In kind it is functional, organism-based. The conditions noted are these: time 3.0 day. In a few lines:
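IPP rescue in had1 E1-C12 parasites: 125 µM IPP was present for the whole assay. Cultures at 2% hematocrit in Albumax-supplemented RPMI, 5% O2/5% CO2, 37 °C, started at 0.5% parasitemia. Inhibitors were dosed at 1.2 nM–492.4 µM, and growth was read after 3 days by PicoGreen fluorescence. 4-parameter fit; duplicate wells, biological triplicates.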

The nature of data set [7]: Cytotoxicity against human HepG2 cells assessed as reduction in cell viability after 24 hrs by Cell Titer Glo assay. In kind it is toxicity, cell-based. An outline of the steps: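 HepG2 cells in DMEM with 4 mM L-glutamine and 4.5 g/L glucose, trypsinized and plated from a 4×10^5 cells/mL suspension. Compounds were tested as two-fold dilutions from 100 to 0.1 µg/mL, with a DMSO-only control, in duplicate. After 24 h at 37 °C, 5% CO2, CellTiter-Glo luminescence was read after 20 min in the dark.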
For orientation: Cellular ATP, detected with luciferase, serves as a proxy for viable cell number.

In data set [8] the target is T3, 1-deoxy-D-xylulose 5-phosphate reductoisomerase, apicoplastic (Plasmodium falciparum (isolate 3D7)) (UniProt Q8IKG4).
T3 sequence (whole entry): T1 sequence (Q8IKG4 whole entry)
The data set can be described thus: Inhibition of Plasmodium falciparum DXR expressed in Escherichia coli BL21 CodonPlus (DE3)-RIL cells using DOXP as substrate at 100 uM in presence of NADPH by UV-visible spectrophotometry relative to control. In a few lines:
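PfDXR single-point test at 100 µM inhibitor. Conditions: 0.86 µM IMAC-purified enzyme, 100 mM Tris pH 7.8, 25 mM MgCl2, 150 µM NADPH, 37 °C. Reaction was started with 144 µM DOXP, and NADPH oxidation was monitored at 340 nm. Percent remaining activity was reported; technical duplicates.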

The target in data set [9] is T1, 1-deoxy-D-xylulose 5-phosphate reductoisomerase, apicoplastic. The data set can be described thus: Inhibition of Plasmodium falciparum DXR.
Data set [10] concerns the target T4, 1-deoxy-D-xylulose 5-phosphate reductoisomerase (Mycobacterium tuberculosis, UniProt P9WNS1).
T4 sequence (P9WNS1 whole entry): T2 sequence (whole entry)
The data set can be described thus: Inhibition of Mycobacterium tuberculosis DXR using DXP as substrate preincubated for 10 mins followed by NADPH addition and measured after 5 mins by spectrophotometric assay.

For data set [11], the system named is Mycobacterium tuberculosis. Kind of data set: Antibacterial activity against Mycobacterium tuberculosis H37Rv assessed as reduction in bacterial growth. The format is functional.
In data set [12] the test system is Plasmodium falciparum. Kind of data set: Antiplasmodial activity against Plasmodium falciparum. In kind it is functional, organism-based. In a few lines:
as §1

Data set [13] concerns the target T4, 1-deoxy-D-xylulose 5-phosphate reductoisomerase. Kind of data set: Inhibition of Mycobacterium tuberculosis DXR expressed in Escherichia coli BL21 CodonPlus (DE3)-RIL cells using DOXP as substrate in presence of NADPH by UV-visible spectrophotometry.
For data set [14], the target named is T2, 1-deoxy-D-xylulose 5-phosphate reductoisomerase (Mycobacterium tuberculosis). Kind of data set: Inhibition of Mycobacterium tuberculosis DXR expressed in Escherichia coli BL21 CodonPlus (DE3)-RIL cells using DOXP as substrate at 100 uM in presence of NADPH by UV-visible spectrophotometry relative to control. An outline of the steps: as §2

Converted amounts (≈) assume the structure as drawn. The source made the active and inactive calls. The rule behind the calls is not given here.

For `CC(=O)N(CCC(c1ccc(Cl)c(Cl)c1)P(=O)(O)O)OC(C)c1ccc(C)cc1` (stereo unspecified), the IC50 was 1210 nM in data set [1] and 3530 nM with Plasmodium falciparum [2]. Moreover, the Activity in data set [3] was found to be 30.7%. Also, the minimal inhibitory concentration (MIC) in data set [4] is above 101 µM. Moreover, in the data set on Plasmodium falciparum [5], the outcome was Active. For the same compound, in the data set on Plasmodium falciparum [6], the outcome was inactive. Besides, in [7], the IC50 at 24 h is above 200000 nM. Further, the inhibition in data set [8] was above 90%.

Regarding `CC(=O)N(O)CCCP(=O)(O)O` [FR-900098], the IC50 in [9] was found to be 22 nM; in [10], 2910 nM. In addition, the minimum inhibitory concentration (MIC) in data set [11] is above 500 µg/mL.

In turn, `O=CN(O)CCCP(=O)(O)O` [FOSMIDOMYCIN] gave a concentration for half-maximal inhibition (IC50) with Plasmodium falciparum [12] of 1020 nM. Moreover, the MIC in data set [11] was above 500 µg/mL.

Consider `COc1ccc(C(C)ON(CCC(c2ccc(Cl)c(Cl)c2)P(=O)(O)O)C(C)=O)cc1` (stereo unspecified), for which the IC50 in data set [1] worked out at 110 nM; in the data set on Plasmodium falciparum [2], 300 nM; in data set [13], 780 nM. Besides, the MIC in data set [4] was above 98 µM. In addition, the result in the data set with Plasmodium falciparum [5] was Active. In addition, the outcome in the data set on Plasmodium falciparum [6] was inactive. The IC50 at 24 h in [7] was above 200000 nM. The inhibition in [8] and in [14] was above 90% each time.

Take `CC(=O)N(CCC(c1ccc(Cl)c(Cl)c1)P(=O)(O)O)OC(C)c1ccc(F)cc1` (stereo unspecified): the concentration for half-maximal inhibition (IC50) in data set [1] was determined as 470 nM; with Plasmodium falciparum [2] it was 2420 nM; in [13], 4780 nM. For the same compound, in data set [4], the MIC was above 200 µM. For the same compound, the result in the data set with Plasmodium falciparum [5] was Active. Besides, the outcome with Plasmodium falciparum [6] was inactive. Also, the 50% inhibitory concentration (IC50) at 24 h in data set [7] is above 200000 nM. For the same compound, the inhibition in [8] and in data set [14] was above 90% each time.

With `COc1ccc(C(C)ON(CCC(c2ccc(Cl)c(Cl)c2)P(=O)(OCOC(=O)C(C)(C)C)OCOC(=O)C(C)(C)C)C(C)=O)cc1` (stereo unspecified), the IC50 with Plasmodium falciparum [2] was 370 nM. The MIC in data set [4] was determined as 6.5 µM (≈ 4.58 µg/mL). The outcome in the data set with Plasmodium falciparum [5] was Active. Besides, in the data set on Plasmodium falciparum [6], the outcome was inactive. In addition, the half-inhibitory concentration (IC50) at 24 h in data set [7] is above 140000 nM.
